This is a sample that favours compounds with a hit; in the whole collection about 2.6% have one here.
V1R ag counter: agonists of human V1a receptor, primary screen, counter-screen for OXTR agonist project, fluorescence, CHO-V1R cells; Vasopressin V1a receptor (Homo sapiens), P37288; Fluo-8 calcium fluorescence, agonist mode; 0% DMSO, 100% 3 nM vasopressin; activation, % at 3 µM; actives 0.25% (n = 320,000);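 active means activation above the mean activation of all tested compounds plus 3 SD, per screening run, cut at about 20% in these data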;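 further: signal is peak over basal fluorescence ratio across a 100 second FLIPR read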
OXTR agonist: human OXTR agonists, primary screen, fluorescence, CHO-OTR cells, Fluo-8 calcium. activation, % at 3 µM. Oxytocin receptor (Homo sapiens), P30559. Fluo-8 calcium fluorescence; normalized: DMSO 0%, oxytocin 100%. actives 0.32% (n = 320,000);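 active means activation above the mean of all tested compounds plus 3 SD, cutoff set per screening run, cut at about 20% in these data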;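 further: peak over basal fluorescence ratio from a 100 s FLIPR kinetic read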
Target sequence (P30559 whole entry, looked up): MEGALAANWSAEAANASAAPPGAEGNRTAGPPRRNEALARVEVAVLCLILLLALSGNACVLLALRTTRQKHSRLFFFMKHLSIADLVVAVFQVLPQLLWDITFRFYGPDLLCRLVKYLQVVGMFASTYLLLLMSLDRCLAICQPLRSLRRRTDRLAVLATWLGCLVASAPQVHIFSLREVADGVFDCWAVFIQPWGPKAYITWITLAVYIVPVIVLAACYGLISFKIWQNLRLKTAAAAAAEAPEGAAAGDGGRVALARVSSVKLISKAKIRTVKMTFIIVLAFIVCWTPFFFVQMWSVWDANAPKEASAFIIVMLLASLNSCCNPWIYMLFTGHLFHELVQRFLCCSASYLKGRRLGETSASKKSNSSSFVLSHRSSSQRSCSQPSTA
CHO parental Ca: ATP-evoked calcium signal inhibitors, parental CHO, primary screen, counter-screen for OX1R antagonist project, cell-based, fluorescence, Fluo-8 calcium dye. parental CHO-K1, ATP-induced calcium, Fluo-8 fluorescence. actives 0.63% (n = 330,000). inhibition, % at 5.6 µM;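 active means inhibition above that plate's mean sample inhibition plus 3 SD, cut at about 26% in these data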
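Test system: untransfected parental CHO cell line; also added: ATP stimulus; dosing: 5.6 µM, single dose; signal: calcium-sensitive Fluo-8 fluorescence; measure: percent inhibition of ATP-evoked calcium rise, normalized to controls; benchmarks: low control ATP plus DMSO, high control DMSO only; replication: one well per compound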
OX1R antag-1: OX1R (HCRTR1) antagonists, primary screen, fluorescence, CHO/OX1R cells, Fluo-8 calcium, orexin A. actives 0.43% (n = 330,000). Fluo-8 calcium fluorescence. inhibition, % at 5 µM;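 active means inhibition above its plate's threshold, mean inhibition of all tested compounds on the plate plus 3 SD, cut at about 37% in these data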
OX1R antag-2: antagonists of human orexin 1 receptor (OX1R). Orexin/Hypocretin receptor type 1 (Homo sapiens), O43613. OX1R-expressing cells, FRET antagonist read-out. inhibition, % at 6.6 µM. actives 1.8% (n = 330,000); in the data active means inhibition mostly above about 38%, no sharp cut-off; inactive means mostly below about 40%
OXTR potentiate: human OXTR potentiators, primary screen, fluorescence, CHO-OTR cells, Fluo-8 calcium. Oxytocin receptor (Homo sapiens), P30559. Fluo-8 calcium fluorescence, potentiator mode; 0% = oxytocin EC15, 100% = EC100. activation, % at 3 µM. actives 0.061% (n = 320,000). AID 2445, 2010;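 active means activation above that plate's cutoff, the mean activation of tested compounds plus 3 SD, cut at about 6.6% in these data, passing the limit was not always enough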
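System: human OTR in CHO cells; Also added: sub-maximal oxytocin, roughly EC15; Timing: compound 6 min at room temperature before oxytocin, 100 s read; Technique: Fluo-8 intracellular calcium fluorescence, ex 470-495, em 515-575 nm; Controls: oxytocin EC15 low and EC100 high; Replication: singlicate.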
Each line names hits and unclear results; the compound was inactive in the other large screens.

COc1ccc(C(=O)N2CCN(c3nc4cc(C)ccc4cc3C#N)CC2)c(OC)c1	none
Cc1occc1C(=O)N/N=C/c1ccc(Cl)c([N+](=O)[O-])c1	OX1R antag-2 64.3
C[C@@H]1NC(=O)c2cc([N+](=O)[O-])cc(I)c2OCC[C@@H](C(=O)NC(CC(=O)O)C(N)=O)NC(=O)[C@H](CC(N)=O)NC1=O (stereo not given in full)	CHO parental Ca 51.5
Cc1ccc(NC(=O)Cn2sc3nc(C)cc(C)c3c2=O)c(Cl)c1	CHO parental Ca 46.4
O=C1NCCO1	none
Nc1ccc(-c2nc3nc(N)nc(N)c3nc2-c2ccc(N)cc2)cc1	OX1R antag-2 39.7
COc1ccccc1[C@@]1(C)ON(c2ccccc2C(F)(F)F)C1=O	none
Cc1ccc(NC(=O)Cn2cnc(C(=O)Nc3ccc(C)c(C)c3)n2)cc1C	none (no result: V1R ag counter, OXTR agonist, OXTR potentiate)
O=C(NCCn1cc(SCc2ccc(F)cc2)c2ccccc21)c1c(F)cccc1F	CHO parental Ca 42
CCCCN(CC)CCNC(=O)C1CCN(S(=O)(=O)c2cccc3nsnc23)CC1	OX1R antag-2 51
NS(=O)(=O)c1ccc(-c2c(-c3ccccc3)sc3ccccc23)cc1	none
COc1ccc2cc3cc(C(=O)NCCc4ccc(OC)c(OC)c4)oc3nc2c1	none
COc1ccc(-c2ccc3c(c2)S(=O)(=O)c2cccc(C(=O)NC[C@@H]4CCCO4)c2C3=O)cc1OC	OX1R antag-2 37
Cc1cccn2c(=O)c3cc(C(=O)NCc4ccco4)c(=N)n(CCOCCO)c3nc12	OX1R antag-2 44
COC(=O)C1CCCN1S(=O)(=O)c1ccc([N+](=O)[O-])cc1 (stereo not given)	OX1R antag-2 36.0
Cc1nn(C2CCS(=O)(=O)C2)c(Cl)c1/C=C/C(=O)OCC(=O)Nc1ccccc1OC(F)F (stereo not given)	none
CCCCNC(=O)CCn1c(=O)c2ccccc2n(Cc2ccc(Cl)cc2)c1=O	OXTR potentiate 15.2
CCOC(=O)c1ccc(NC(=O)CCc2nc(-c3ccc(C)cc3)no2)cc1	CHO parental Ca 32.8
CC(C)Cc1ccc(C(C)C(=O)Nc2ccccc2O)cc1 (stereo not given)	V1R ag counter 39.8, OXTR agonist 42.0, CHO parental Ca 82.2, OX1R antag-1 100.5
Cc1ccc([N+](=O)[O-])cc1NC(=O)CN(C)CCOc1ccccc1	none
COc1cc(S(=O)(=O)N2CCOCC2)ccc1NC(=O)COC(=O)C12CC3CC(CC(C3)C1)C2	none
O=c1[nH]c(/C=C\c2cccnc2)c([N+](=O)[O-])c(=O)[nH]1	OX1R antag-2 54
CCN(CC(=O)NCc1cccs1)C(=O)c1cc(S(=O)(=O)NCc2ccccc2)ccc1C	none
NC(=O)C1CCN(C(=O)COc2ccc(Nc3ccccc3)cc2)CC1	OX1R antag-2 52
COCCNC(=O)c1ccc2c(c1)C(=O)c1ccccc1-2	OX1R antag-2 37
Nc1nnc(Sc2ncccc2[N+](=O)[O-])s1	OX1R antag-2 39
COc1ccc(CN([C@H](C)CO)S(=O)(=O)N(Cc2ccccc2)[C@H](CO)C(C)C)cc1	none
CCOC(=O)c1ccccc1N=Cc1c(O)c2ccccc2oc1=O	none
CCCC(C)C(=O)Nc1ncc(S(=O)(=O)c2ccc([N+](=O)[O-])cc2)s1 (stereo not given)	V1R ag counter 46, OXTR agonist 22
CC1CCN(C(=O)COC(=O)c2cc3ccccc3oc2=O)CC1	OX1R antag-2 42.3
CCc1ccc([C@@H]2CC=C(C(=O)O)[C@H](c3ccccc3)N2S(=O)(=O)c2ccc(C)cc2)cc1	none
Cc1ccc(NC(=O)Nc2ccc(F)cc2)cc1Cl	CHO parental Ca 41
CCc1ccc(OCCn2cccn2)cc1	none
O=c1c2ccccc2c(C=Nc2cccc(S(=O)(=O)NCc3ccco3)c2)c(O)n1-c1ccc(Cl)cn1	OX1R antag-2 66
CC(C)(C)c1csc(Sc2ncccc2[N+](=O)[O-])n1	none
Cc1ccc(N2CC(C(=O)Nc3c4c(nn3C(C)(C)C)CS(=O)(=O)C4)CC2=O)cc1C (stereo not given)	none
O=c1c2sc(-c3ccccc3)cc2nc2n1CCC2	OX1R antag-2 52.0
Cc1cccn2c(=O)c3cc(C(=O)NCc4cccnc4)c(=N)n(CC4CCCO4)c3nc12 (stereo not given)	OX1R antag-2 70
CN=C1C([N+](=O)[O-])=CC=C2C1=NC1(CCCCC1)N2O	OX1R antag-2 49.6
Cc1ccc(NC(=S)N2CCCCC2)cc1C	none
Cc1nn(-c2ccccc2)c(Cl)c1C(=O)N1CCN(c2ncnc3c2cnn3-c2ccccc2)CC1	CHO parental Ca 78, OX1R antag-1 51, OX1R antag-2 83
CCc1ccc(-c2nc(CSCC(=O)N3CCN(c4ncccn4)CC3)c(C)o2)cc1	OX1R antag-2 41.6
CCc1c(C)c2ccc(OCC(=O)NCC3CCC(C(=O)O)CC3)c(C)c2oc1=O (stereo not given)	none
Brc1ccc(N/N=C(/N=Nc2nn[nH]n2)c2ccccc2)cc1	OX1R antag-2 47
Cc1cccc(N2C(=O)CC(N3CCN(c4ccccn4)CC3)C2=O)c1 (stereo not given)	none
CCN1CCN(c2ccc(Nc3ccnc4ccccc34)cc2)CC1	OX1R antag-2 30
CN(C)c1ccc(NC2=C(Cl)C(=O)c3ccccc3C2=O)cc1	CHO parental Ca 34.7, OX1R antag-2 92.4
CNC(=O)c1cc(Oc2ccc(NC(=O)Nc3ccc(Cl)c(C(F)(F)F)c3)cc2)ccn1	OX1R antag-2 47.2

Source: PubChem BioAssay (The Scripps Research Institute Molecular Screening Center)
